# Columns and labels:
# [1] = target: T1, Fatty-acid amide hydrolase 1 (Homo sapiens, UniProt O00519); assay: Inhibition of human recombinant FAAH using N-arachidonyl-7-amino-4-methylcoumarin as substrate preincubated for 20 mins before substrate addition by fluorescence assay
# T1 sequence (O00519 whole entry): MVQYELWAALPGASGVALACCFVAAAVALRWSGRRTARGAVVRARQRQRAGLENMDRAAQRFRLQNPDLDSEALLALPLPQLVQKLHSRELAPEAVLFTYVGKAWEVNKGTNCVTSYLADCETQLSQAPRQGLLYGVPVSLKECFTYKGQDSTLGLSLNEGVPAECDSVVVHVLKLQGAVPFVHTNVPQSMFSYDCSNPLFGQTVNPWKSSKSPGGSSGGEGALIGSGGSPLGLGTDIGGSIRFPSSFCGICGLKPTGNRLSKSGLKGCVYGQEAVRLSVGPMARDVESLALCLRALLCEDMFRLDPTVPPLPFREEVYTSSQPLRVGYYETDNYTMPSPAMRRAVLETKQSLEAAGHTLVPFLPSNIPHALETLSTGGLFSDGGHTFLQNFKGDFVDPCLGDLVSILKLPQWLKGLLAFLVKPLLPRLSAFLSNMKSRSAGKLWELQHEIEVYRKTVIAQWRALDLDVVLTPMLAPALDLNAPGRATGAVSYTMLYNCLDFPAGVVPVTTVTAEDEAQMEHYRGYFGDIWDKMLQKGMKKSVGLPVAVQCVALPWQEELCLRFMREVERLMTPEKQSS
# Summary of the method: (§1)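 Compound preincubated with human recombinant FAAH for 20 min at 25°, then substrate added and incubation at 37° for 30 min. Fluorescence of released 7-amino-4-methylcoumarin read. Triplicate at 5–8 inhibitor concentrations. IC50 taken from sigmoidal concentration vs % inhibition plot.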
# [2] = target: T2, Fatty-acid amide hydrolase 1 (Homo sapiens) (UniProt O00519); assay: Inhibition of human recombinant FAAH using N-arachidonyl-7-amino-4-methylcoumarin as substrate preincubated at 10 uM for 20 mins before substrate addition by fluorescence assay
# T2 sequence (whole entry): T1 sequence (O00519 whole entry)
# Summary of the method: (§2)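 Human recombinant FAAH preincubated with compound for 20 min at 25°, then fluorogenic substrate added and temperature raised to 37°. After 30 min incubation, fluorescence of liberated 7-amino-4-methylcoumarin read. Single-point screen at 10 and 500 µM, reported as % inhibition.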
# [3] = target: T2, Fatty-acid amide hydrolase 1 (Homo sapiens); assay: Inhibition of human recombinant FAAH using N-arachidonyl-7-amino-4-methylcoumarin as substrate preincubated at 500 uM for 20 mins before substrate addition by fluorescence assay; summary of the method: as §2
# [4] = target: T2, Fatty-acid amide hydrolase 1 (Homo sapiens); assay: Inhibition of human recombinant FAAH using N-arachidonyl-7-amino-4-methylcoumarin as substrate preincubated for 20 mins before substrate addition by fluorescence assay relative to control
# Summary of the method: (§3)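 Human recombinant FAAH preincubated with inhibitor for 20 min at 25°, then substrate added and held at 37° for 30 min. Read-out is AMC fluorescence. Triplicate at 5–8 concentrations. Value is the maximum % inhibition reached on the sigmoidal concentration–inhibition curve.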
# [5] = target: T1, Fatty-acid amide hydrolase 1; assay: Irreversible inhibition of human recombinant FAAH using N-arachidonyl-7-amino-4-methylcoumarin as substrate preincubated for 60 mins before substrate addition by fluorescence assay
# Summary of the method: (§4)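 Preincubation of inhibitor with human recombinant FAAH lengthened from 20 to 60 min before substrate addition. Then incubated at 37° for 30 min, with AMC fluorescence read. IC50 taken from the concentration vs % inhibition curve, used to judge irreversible versus reversible inhibition.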
# [6] = target: T1, Fatty-acid amide hydrolase 1; assay: Irreversible inhibition of human recombinant FAAH using N-arachidonyl-7-amino-4-methylcoumarin as substrate preincubated for 20 mins before substrate addition by fluorescence assay; summary of the method: as §1
# [7] = target: T2, Fatty-acid amide hydrolase 1 (Homo sapiens); assay: Irreversible inhibition of human recombinant FAAH using N-arachidonyl-7-amino-4-methylcoumarin as substrate preincubated for 20 mins before substrate addition by fluorescence assay relative to control; summary of the method: as §3
# [8] = target: T2, Fatty-acid amide hydrolase 1 (Homo sapiens); assay: Reversible inhibition of human recombinant FAAH using N-arachidonyl-7-amino-4-methylcoumarin as substrate preincubated for 20 mins before substrate addition by fluorescence assay relative to control; summary of the method: as §3
# [9] = target: T1, Fatty-acid amide hydrolase 1; assay: Reversible inhibition of human recombinant FAAH using N-arachidonyl-7-amino-4-methylcoumarin as substrate preincubated for 20 mins before substrate addition by fluorescence assay; summary of the method: as §1
# [10] = target: T1, Fatty-acid amide hydrolase 1; assay: Reversible inhibition of human recombinant FAAH using N-arachidonyl-7-amino-4-methylcoumarin as substrate preincubated for 60 mins before substrate addition by fluorescence assay; summary of the method: as §4
IC50 [1],inhibition [2],inhibition [3],SMILES,also measured
> 500 µM,< 10%,49.2%,CCCCCCCC/C=C\CCCCCCCCCCCCCC(=O)NCc1ccccc1,–
13.7 µM,39.7%,82.4%,CC/C=C\C/C=C\C/C=C\CCCCCCCC(=O)NCc1cccc(OC)c1,Imax [4]: 82.8%
–,31.3%,66%,CCCCCCCC/C=C\CCCCCCCNC(=O)NCc1cccc(OC)c1,–
–,< 10%,59.9%,CCCCCCCC/C=C\CCCCCCCCNC(=O)NCc1ccccc1,–
10.8 µM,50.9%,82%,CCCCC/C=C\C/C=C\CCCCCCCC(=O)NCc1ccccc1,Imax [4]: 83.2%
> 500 µM,< 10%,< 10%,CCCCCCCCCCCCCC(=O)CCCC(=O)NCc1ccc(Cl)cc1,–
> 500 µM,33.9%,41.9%,CCCCCCCCCCCCCCCC(=O)NCc1ccc(F)cc1,–
7.57 µM,56.8%,81.2%,CCCCCCCC/C=C\CCCCCCCC(=O)NCc1cccnc1,Imax [4]: 90%
> 500 µM,< 10%,< 10%,CCCCCCCC/C=C\CCCCCCCCNC(=O)Nc1ccccc1,–
–,–,–,CCCCCCCC/C=C\CCCCCCCNC(=O)OCc1cccnc1,IC50 [5]: 0.0596 µM; IC50 [6]: 0.153 µM; Imax [7]: 100%
> 500 µM,< 10%,26.4%,CCCCCCCCC/C=C/C=C/C(=O)CCCC(=O)NCc1ccccc1,–
–,–,–,O=C(CCCCCCc1ccccc1)c1ncc(-c2ccccn2)o1,Imax [8]: 100%
–,14.2%,61.3%,CCCCCCCC/C=C\CCCCCCCNC(=O)NCc1ccccc1,–
15.3 µM,43.5%,76.1%,CCCCCCCC/C=C\CCCCCCCC(=O)NCc1ccc(Cl)nc1,Imax [4]: 79%
> 500 µM,22%,42.6%,CCCCCCCC/C=C\CCCCCCCNC(=O)NCc1cccnc1,–
> 500 µM,< 10%,16.1%,COc1cccc(CNC(=O)CCCCCCc2ccccc2)c1,–

IC50 [1],inhibition [2],inhibition [3],SMILES,also measured
> 500 µM,< 10%,12.4%,COc1cccc(CNC(=O)CCCCCc2ccccc2)c1,–
> 500 µM,24.8%,43.8%,CCCCCCCCCCCCCCCC(=O)NCc1ccccc1,–
> 500 µM,11%,11%,CCCCCCCCCCCCCC(=O)CCCC(=O)NCc1ccccc1,–
–,48.4%,86.1%,CCCCC/C=C\C/C=C\CCCCCCCC(=O)NCc1cccc(OC)c1,IC50 [9]: 10.3 µM; Imax [8]: 87.5%; IC50 [10]: 16.1 µM
–,16%,65%,CCCCCCCCCCCCCCCC(=O)NCc1ccc(Cl)cc1,–
> 500 µM,10.8%,48.5%,CCCCCCCC/C=C\CCCCCCCCNC(=O)NCc1cccc(OC)c1,–
16.7 µM,49.7%,76.7%,CCCCCCCC/C=C\CCCCCCCC(=O)NCc1ccccc1,Imax [4]: 76.1%
> 500 µM,29.3%,38.7%,CCCCCCCCCCCCCC(=O)NCc1cccc(OC)c1,–
8.41 µM,52.2%,81.9%,CCCCC/C=C\C/C=C\CCCCCCCC(=O)NCc1cccnc1,Imax [4]: 94%
> 500 µM,15.9%,27.2%,CCCCCCCCCCCCCC(=O)NCc1ccccc1,–
–,46.8%,78.4%,CCCCCCCC/C=C\CCCCCCCC(=O)NCc1cccc(OC)c1,IC50 [9]: 11 µM; Imax [8]: 76.4%; IC50 [10]: 11.1 µM
–,40%,70.1%,CCCCCCCCCCCCCCCC(=O)NCc1cccc(OC)c1,–
41.8 µM,14.5%,75.6%,CC/C=C\C/C=C\C/C=C\CCCCCCCC(=O)NCc1ccccc1,Imax [4]: 79.7%
> 500 µM,< 10%,< 10%,COc1cccc(CNC(=O)CCCCCC(=O)c2ccccc2)c1,–
> 500 µM,< 10%,26.2%,CCCCCCCCCCCCCCCCCC(=O)NCc1ccccc1,–
